Several values for one entry are separate records, joined by “and”; a condition that tells them apart may be missing. Identical values can stand only once.
Assays:
[1] = target: Adenosine receptor A2a (Homo sapiens, UniProt P29274); assay: Displacement of [3H]ZM-241385 from human adenosine A2A receptor expressed in CHO cells; assay type: cell-based
In short: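 Competition binding at cloned human receptors: [3H]DPCPX for A1 and A2B, [3H]ZM241385 for A2A, [3H]NECA for A3. Screening compounds are reported as % radioligand displacement at one concentration. SEM below 10%.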

[2] = target: T1, Adenosine receptor A2b (Homo sapiens, UniProt P29275); assay: Displacement of [3H]DPCPX from human adenosine A2B receptor expressed in HEK293 cells; assay type: cell-based
T1 sequence (P29275 whole entry): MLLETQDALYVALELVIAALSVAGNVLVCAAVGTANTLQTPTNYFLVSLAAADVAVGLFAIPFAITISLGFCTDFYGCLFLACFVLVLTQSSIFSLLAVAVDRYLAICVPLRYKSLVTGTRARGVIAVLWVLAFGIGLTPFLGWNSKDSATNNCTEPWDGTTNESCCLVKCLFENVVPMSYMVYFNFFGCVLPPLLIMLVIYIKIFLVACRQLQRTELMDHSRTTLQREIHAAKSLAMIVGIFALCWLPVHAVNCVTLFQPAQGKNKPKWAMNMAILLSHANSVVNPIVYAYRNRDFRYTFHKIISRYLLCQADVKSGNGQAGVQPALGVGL

[3] = species on record: Homo sapiens; assay: Selectivity index, ratio for human adenosine A2A receptor to human adenosine A2B receptor

Chain of Adenosine receptor A2a (P29274 whole entry): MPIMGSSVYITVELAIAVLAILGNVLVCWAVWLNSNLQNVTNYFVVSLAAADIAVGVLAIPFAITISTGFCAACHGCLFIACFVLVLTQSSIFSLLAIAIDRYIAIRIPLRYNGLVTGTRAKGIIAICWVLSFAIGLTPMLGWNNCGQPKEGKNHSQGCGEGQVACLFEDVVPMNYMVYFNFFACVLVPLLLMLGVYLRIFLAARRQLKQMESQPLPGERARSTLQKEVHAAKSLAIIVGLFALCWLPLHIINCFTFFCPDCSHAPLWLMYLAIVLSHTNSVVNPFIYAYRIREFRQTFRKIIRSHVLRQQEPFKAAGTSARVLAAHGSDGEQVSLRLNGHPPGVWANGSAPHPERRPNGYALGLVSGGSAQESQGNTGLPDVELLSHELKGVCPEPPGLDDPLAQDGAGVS

| Compound | Ki [1] | Ki ([2]; read-out: Log Ki (converted)) | Ratio [3] | Ki ([2]; read-out: Ki) [nM] |
| --- | --- | --- | --- | --- |
| CCCn1c(=O)c2[nH]c(-c3ccc(OCC(=O)N4CCC(c5ccccc5)CC4)cc3)cc2n(CCC)c1=O | 589 nM | 20.9 nM | 28.2 |  |
| CC(Oc1ccc(-c2cc3c([nH]2)c(=O)n(C)c(=O)n3C)cc1)C(=O)N1CCN(c2ccccc2)CC1 (stereo not drawn) | 355 nM | 20.4 nM | 17.4 |  |
| CCCn1c(=O)n(C)c(=O)c2[nH]c(-c3ccc(OCC(=O)N4CCN(c5ccccc5Cl)CC4)cc3)cc21 | 1100 nM | 14.8 nM | 74.1 |  |
| CCCn1c(=O)n(C)c(=O)c2[nH]c(-c3ccc(OCC(=O)N4CCc5ccccc5C4)cc3)cc21 | 209 nM and 1000 nM | 14.5 nM and 7.24 nM |  |  |
| CN1CCN(C(=O)COc2ccc(-c3cc4c([nH]3)c(=O)n(C)c(=O)n4C)cc2)CC1 | 794 nM | 174 nM | 4.05 |  |
| CCCn1c(=O)c2[nH]c(-c3ccc(OCC(=O)N4CCN(c5ccccc5)CC4)cc3)cc2n(C)c1=O | 316 nM | 13.2 nM | 24 |  |
| CC(Oc1ccc(-c2cc3c([nH]2)c(=O)n(C)c(=O)n3C)cc1)C(=O)N1CCN(c2ccc(Br)cc2)CC1 (stereo not drawn) | 269 nM | 8.13 nM | 26 |  |
| Cn1c(=O)c2[nH]c(-c3ccc(OCC(=O)N4CCN(c5cccc(Cl)c5)CC4)cc3)cc2n(C)c1=O | 155 nM |  | 55 | 3 |
| Cn1c(=O)c2[nH]c(-c3ccc(OC(C)(C)C(=O)N4CCN(c5ccccc5)CC4)cc3)cc2n(C)c1=O | 174 nM | 31.6 nM | 5.49 |  |
| COCCn1c(=O)c2[nH]c(-c3ccc(OCC(=O)N4CCN(c5ccccc5)CC4)cc3)cc2n(CCOC)c1=O | 398 nM | 4.9 nM | 81 |  |
| Cn1c(=O)c2[nH]c(-c3ccc(OCC(=O)N4CCN(c5ccc(O)cc5)CC4)cc3)cc2n(C)c1=O | 617 nM | 27.5 nM | 22 |  |
| CCCn1c(=O)c2[nH]c(-c3ccc(OCC(=O)N4CCN(c5c(Cl)cncc5Cl)CC4)cc3)cc2n(CCC)c1=O | 74.1 nM | 7.59 nM | 9.8 |  |
| CCCn1c(=O)n(C)c(=O)c2[nH]c(-c3ccc(OCC(=O)N4CCN(c5cccc(Cl)c5)CC4)cc3)cc21 | 479 nM | 6.03 nM | 79 |  |
| COc1cc(-c2cc3c([nH]2)c(=O)n(C)c(=O)n3C)ccc1OCC(=O)N1CCN(c2ccccc2)CC1 | 1450 nM | 57.5 nM | 25.1 |  |
| CCCn1c(=O)c2[nH]c(-c3ccc(OCC(=O)N4CCC(O)(c5ccccc5)CC4)cc3)cc2n(CCC)c1=O | 1150 nM | 13.5 nM | 85.1 |  |
| CCCn1c(=O)c2[nH]c(-c3ccc(OCC(=O)N4CCN(C(=O)Oc5ccccc5)CC4)cc3)cc2n(CCC)c1=O | 155 nM | 20.4 nM | 7.6 |  |
| Cn1c(=O)c2[nH]c(-c3ccc(OCC(=O)N4CCN(c5ccc(C(F)(F)F)cc5)CC4)cc3)cc2n(C)c1=O | 132 nM | 4.17 nM | 31.6 |  |
| Cn1c(=O)c2[nH]c(-c3ccc(OCC(=O)N4CCN(c5ncccn5)CC4)cc3)cc2n(C)c1=O | 417 nM | 13.5 nM | 30.9 |  |
| Cn1c(=O)c2[nH]c(-c3ccc(OCC(=O)N4CCN(Cc5ccccc5)CC4)cc3)cc2n(C)c1=O | 1550 nM | 53.7 nM | 28.8 |  |
| Cn1c(=O)c2[nH]c(-c3ccc(OCC(=O)N4CCN(c5ccccn5)CC4)cc3)cc2n(C)c1=O | 708 nM | 58.9 nM | 12 |  |
| Cn1c(=O)c2[nH]c(-c3ccc(OCC(=O)N4CCN(c5ccc(Cl)cc5)CC4)cc3)cc2n(C)c1=O | 398 nM | 3.39 nM | 117 |  |
| Cn1c(=O)c2[nH]c(-c3ccc(OCC(=O)N4CCC(c5ccccc5)CC4)cc3)cc2n(C)c1=O | 794 nM | 12.3 nM | 64.6 |  |

| Compound | Ki [1] | Ki ([2]; read-out: Log Ki (converted)) | Ratio [3] | Ki ([2]; read-out: Ki) [nM] |
| --- | --- | --- | --- | --- |
| CCn1c(=O)c2[nH]c(-c3ccc(OCC(=O)N4CCN(c5ccccc5)CC4)cc3)cc2n(CC)c1=O | 692 nM | 25.7 nM | 26.9 |  |
| O=C(COc1ccc(-c2cc3c([nH]2)c(=O)n(CC2CC2)c(=O)n3CC2CC2)cc1)N1CCN(c2ccccc2)CC1 | 49 nM | 11.7 nM | 4.2 |  |
| CCCn1c(=O)c2[nH]c(-c3ccc(OCC(=O)N4CCN(c5ccccc5Cl)CC4)cc3)cc2n(C)c1=O | 224 nM | 69.2 nM | 3.2 |  |
| CCCn1c(=O)n(C)c(=O)c2[nH]c(-c3ccc(OCC(=O)N4CCC(c5ccc(OC)cc5)CC4)cc3)cc21 | 398 nM | 9.12 nM | 43.7 |  |
| CCCn1c(=O)n(C)c(=O)c2[nH]c(-c3ccc(OCC(=O)N4CCC(c5ccccc5)CC4)cc3)cc21 | 1020 nM |  | 398 | 2.5 |
| CCCn1c(=O)n(C)c(=O)c2[nH]c(-c3ccc(OC(C)(C)C(=O)N4CCN(c5ccccc5)CC4)cc3)cc21 | 562 nM | 4.17 nM | 135 |  |
| CCCn1c(=O)c2[nH]c(-c3ccc(OCC(=O)N4CCN(c5ccccc5Cl)CC4)cc3)cc2n(CCC)c1=O | 38 nM | 6.92 nM | 5.5 |  |
| CCCn1c(=O)c2[nH]c(-c3ccc(OCC(=O)N4CCN(Cc5ccccc5)CC4)cc3)cc2n(CCC)c1=O | 257 nM | 6.17 nM | 41.7 |  |
| CCCn1c(=O)c2[nH]c(-c3ccc(OC(C)C(=O)N4CCN(c5ccccc5)CC4)cc3)cc2n(CCC)c1=O (stereo not drawn) | 240 nM | 6.61 nM | 36.3 |  |
| CCCn1c(=O)c2[nH]c(-c3ccc(OCC(=O)N4CCN(C(=O)OCc5ccccc5)CC4)cc3)cc2n(CCC)c1=O | 151 nM | 38.9 nM | 3.9 |  |
| Cc1ccc(N2CCN(C(=O)C(C)Oc3ccc(-c4cc5c([nH]4)c(=O)n(C)c(=O)n5C)cc3)CC2)cc1 (stereo not drawn) | 389 nM |  | 213 | 2 |
| CCCn1c(=O)c2[nH]c(-c3ccc(OC(C)C(=O)N4CCc5ccccc5C4)cc3)cc2n(CCC)c1=O (stereo not drawn) | 158 nM | 4.68 nM | 33.9 |  |
| COc1ccc(C2CCN(C(=O)COc3ccc(-c4cc5c([nH]4)c(=O)n(C)c(=O)n5C)cc3OC)CC2)cc1 | 871 nM | 30.9 nM | 28.2 |  |
| Cn1c(=O)c2[nH]c(-c3ccc(OCC(=O)N4CCN(c5ccccc5Cl)CC4)cc3)cc2n(C)c1=O | 355 nM | 6.31 nM | 56 |  |
| CC(Oc1ccc(-c2cc3c([nH]2)c(=O)n(C)c(=O)n3C)cc1)C(=O)N1CCN(c2ccccc2Cl)CC1 (stereo not drawn) | 741 nM | 70.8 nM | 10.5 |  |
| CCCn1c(=O)c2[nH]c(-c3ccc(OCC(=O)N4CCN(c5ccc(C(F)(F)F)cc5)CC4)cc3)cc2n(CCC)c1=O | 174 nM | 4.17 nM | 41.7 |  |
| CCCn1c(=O)c2[nH]c(-c3ccc(OCC(=O)N4CCN(c5cccc(Cl)c5)CC4)cc3)cc2n(CCC)c1=O | 115 nM |  | 75.9 | 1.5 |
| CCCn1c(=O)n(C)c(=O)c2[nH]c(-c3ccc(OCC(=O)N4CCN(c5ccccc5)CC4)cc3)cc21 | 708 nM | 25.7 nM | 27.5 |  |
| O=C(COc1ccc(-c2cc3c([nH]2)c(=O)n(CC2CC2)c(=O)n3CC2CC2)cc1)N1CCc2ccccc2C1 | 240 nM | 9.55 nM | 25 |  |
| Cn1c(=O)c2[nH]c(-c3ccc(OCC(=O)N4CCN(c5ccc(C#N)cc5)CC4)cc3)cc2n(C)c1=O | 355 nM | 6.31 nM | 56 |  |
| COc1cc(-c2cc3c([nH]2)c(=O)n(C)c(=O)n3C)ccc1OCC(=O)N1CCc2ccccc2C1 | 6760 nM | 170 nM | 39 |  |

From ChEMBL document CHEMBL1143979, “1-, 3- and 8-substituted-9-deazaxanthines as potent and selective antagonists at the human A2B adenosine receptor” (Bioorg Med Chem, 2008)
